Data as given in ChEMBL document CHEMBL1146333, “Synthesis and antitumor evaluation of a novel series of triaminotriazine derivatives” (Bioorg Med Chem, 2007).
The source made the active and inactive calls. The rule behind the calls is not given here.

How the values were obtained:
[1] = tested on: HCT-116; experiment: Growth inhibition of human HCT116 cells at 10 uM after 72 hrs by SRB assay; assay type: functional; conditions: for inhibition at 10 µM: HCT-116, 72 h
Summary of the method: (§1)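 SRB growth assay on HCT-116 or HT-29 cells (RPMI-1640, 10% FBS, 37 °C, 5% CO2). Seeded at 6000 cells/well, attached overnight, exposed in triplicate at 10 μM for 72 h. Cells TCA-fixed, SRB-stained, A515 read. Percent inhibition = [1 − A515 treated/A515 control] × 100; mean of three determinations.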

[2] = tested on: HT-29; experiment: Growth inhibition of human HT29 cells at 10 uM after 72 hrs by SRB assay; assay type: functional; conditions: for inhibition at 10 µM: HT-29, 72 h; summary of the method: as §1
[3] = tested on: HCT-116; experiment: Growth inhibition of human HCT116 cells after 72 hrs by SRB assay; assay type: functional, cell-based; conditions: HCT-116, 72 h
Summary of the method: (§2)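 HCT-116 and HT-29 human colorectal lines (ATCC) grown in RPMI-1640 with 10% FBS, 2 mmol/L glutamine, penicillin/streptomycin, at 37 °C in 5% CO2. Seeded at 6000 cells/well, attached overnight, then treated in triplicate with graded concentrations for 72 h. Cells fixed in 10% TCA, stained with SRB, and A515 read. IC50 obtained by the Logit method; mean of three independent tests.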

[4] = tested on: HT-29; experiment: Growth inhibition of human HT29 cells after 72 hrs by SRB assay; assay type: functional, cell-based; conditions: HT-29, 72 h; summary of the method: as §2
[5] = tested on: Rattus norvegicus; experiment: Volume of distribution in Sprague-Dawley rat at 2 mg/kg, iv; assay type: ADME, organism-based; parameters: dose 2 mg/kg, route intravenous; conditions: in vivo
Summary of the method: (§3)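 Sprague–Dawley rats acclimatized one week, then given one iv dose of 2 mg/kg in PEG400:cremophor (100:15, v/v). Orbital-sinus blood drawn under light ether at 0, 5, 15, 30 min and 1, 2, 4, 6, 8 h; plasma stored at −70 °C.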

[6] = Cmax in Sprague-Dawley rat at 10 mg/kg, po after 15 mins; assay type: ADME, organism-based; parameters: dose 10 mg/kg, route oral; conditions: in vivo
Summary of the method: (§4)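 Sprague–Dawley rats given one oral gavage dose of 10 mg/kg suspended in 0.5% CMC-Na. Orbital-sinus blood drawn at 0, 5, 15, 30 min and 1, 2, 4, 6, 8 h; plasma frozen at −70 °C, extracted with EtOAc, and quantified by LC–MS/MS. Cmax and Tpeak read directly from the data; t1/2 = 0.693/k; mean ± SD.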

[7] = Mean resident time in Sprague-Dawley rat at 2 mg/kg, iv; assay type: ADME, organism-based; parameters: dose 2 mg/kg, route intravenous; conditions: in vivo; summary of the method: as §3
[8] = tested on: Sarcoma-180; experiment: Antitumor activity in sarcoma180 cells implanted in KM mouse at 200 mg/kg, ip after 7 days; assay type: functional; conditions: route intraperitoneal
Summary of the method: (§5)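 Sarcoma 180 cells implanted in the axilla of female KM mice (6–8 weeks) on Day 0, randomized on Day 1 (control 20/group, treated 10/group). Treated mice got 200 mg/kg ip once daily for 7 days, suspended in 0.5% CMC. Mice killed 24 h after the last dose; body and tumor weights taken. Inhibition = (control − treated mean tumor weight)/control mean tumor weight × 100%.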

[9] = Elimination half life in Sprague-Dawley rat at 2 mg/kg, iv; assay type: ADME, organism-based; parameters: dose 2 mg/kg, route intravenous; conditions: in vivo; summary of the method: as §3
[10] = tested on: Mus musculus; experiment: Increase in body weight in KM mouse at 200 mg/kg, ip after 7 days; assay type: functional; conditions: route intraperitoneal; summary of the method: as §5
[11] = tested on: Mus musculus; experiment: Tumor weight in KM mouse at 200 mg/kg, ip after 7 days; assay type: functional; conditions: route intraperitoneal; summary of the method: as §5
[12] = Elimination half life in Sprague-Dawley rat at 10 mg/kg, po; assay type: ADME, organism-based; parameters: dose 10 mg/kg, route oral; conditions: in vivo; summary of the method: as §4
[13] = Oral bioavailability in Sprague-Dawley rat at 10 mg/kg; assay type: ADME, organism-based; conditions: in vivo
Summary of the method: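 Rats received 10 mg/kg oral (0.5% CMC-Na) or 2 mg/kg iv (PEG400:cremophor 100:15). Serial plasma samples, 0–8 h, quantified by LC–MS/MS after EtOAc extraction. F = (AUCoral × Dose_iv)/(AUC_iv × Dose_oral) × 100%.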

[14] = Clearance in Sprague-Dawley rat at 2 mg/kg, iv; assay type: ADME, organism-based; parameters: dose 2 mg/kg, route intravenous; conditions: in vivo; summary of the method: as §3
[15] = tested on: Mus musculus; experiment: Increase in body weight in KM mouse at 100 mg/kg, ip; assay type: functional; conditions: route intraperitoneal
[16] = Mean resident time in Sprague-Dawley rat at 10 mg/kg, po; assay type: ADME, organism-based; parameters: dose 10 mg/kg, route oral; conditions: in vivo; summary of the method: as §4
[17] = tested on: Mus musculus; experiment: Tumor weight in KM mouse at 100 mg/kg, ip; assay type: functional; conditions: route intraperitoneal

| SMILES | inhibition at 10 µM [1] [%] | inhibition at 10 µM [2] [%] | further results |
| --- | --- | --- | --- |
| COc1ccc(Nc2nc(NCc3ccccc3)nc(N3CCOCC3)n2)cc1 | 20.1 | 88.4 |  |
| NS(=O)(=O)c1ccc(Nc2nc(NCc3ccccc3)nc(N3CCOCC3)n2)cc1 |  | 68.6 | Activity [1]: inactive |
| FC(F)(F)Oc1ccc(Nc2nc(Nc3ccccc3)nc(N3CCOCC3)n2)cc1 | 63.4 | 87.3 |  |
| COc1ccc(Nc2nc(Nc3ccccc3)nc(N3CCOCC3)n2)cc1OC | 84.7 | 76.4 | IC50 [3]: 0.92 µM |
| c1ccc(Nc2nc(Nc3ccccc3)nc(N3CCOCC3)n2)cc1 | 81.3 | 85 | IC50 [3]: 4.7 µM; IC50 [4]: 31 µM |
| COc1ccc(Nc2nc(Nc3ccc(OC)cc3)nc(N3CCN(CCO)CC3)n2)cc1 |  | 49.3 | Activity [1]: inactive |
| CCOc1ccc(Nc2nc(Nc3ccccc3)nc(N3CCOCC3)n2)cc1 | 64.1 | 87.5 |  |
| COc1ccc(Nc2nc(NCCN3CCOCC3)nc(Nc3ccccc3)n2)cc1 |  | 74.6 | Activity [1]: inactive |
| Brc1ccc(Nc2nc(Nc3ccccc3)nc(N3CCOCC3)n2)cc1 | 77.7 | 89.7 | IC50 [4]: 25 µM |
| C1CN(c2nc(N3CCOCC3)nc(N3CCOCC3)n2)CCO1 |  |  | Activity [1]: inactive; Activity [2]: inactive |
| c1ccc(CNc2nc(Nc3ccccc3)nc(N3CCOCC3)n2)cc1 | 48.7 | 90.5 |  |
| COc1ccc(Nc2nc(N3CCOCC3)nc(N3CCOCC3)n2)cc1 | 6.9 | 74.2 |  |
| Clc1ccc(Nc2nc(Nc3ccccc3)nc(N3CCOCC3)n2)cc1 | 51.7 | 87.1 | IC50 [4]: 37 µM |
| c1ccc(CNc2nc(N3CCOCC3)nc(N3CCOCC3)n2)cc1 |  | 5.2 | Activity [1]: inactive |
| Fc1ccc(Nc2nc(NCc3ccccc3)nc(N3CCOCC3)n2)cc1 | 10.1 | 87.1 |  |
| COc1cccc(Nc2nc(Nc3ccccc3)nc(N3CCOCC3)n2)c1 | 82.6 | 87.4 | IC50 [4]: 39 µM |
| COc1ccc(Nc2nc(Nc3ccccc3)nc(N3CCN(CCO)CC3)n2)cc1 | 19 | 77.3 |  |
| Cc1ccc(CNc2nc(Nc3ccccc3)nc(N3CCOCC3)n2)cc1 | 15.7 | 75.3 |  |
| OCCNc1nc(Nc2ccccc2)nc(Nc2ccccc2)n1 |  | 33.9 | Activity [1]: inactive |

| SMILES | inhibition at 10 µM [1] [%] | inhibition at 10 µM [2] [%] | further results |
| --- | --- | --- | --- |
| c1ccc(CNc2nc(NCc3ccccc3)nc(N3CCOCC3)n2)cc1 |  | 50 | Activity [1]: inactive |
| NC(=O)c1ccc(Nc2nc(Nc3ccccc3)nc(N3CCOCC3)n2)cc1 | 85.8 | 87.8 | IC50 [3]: 9.6 µM; IC50 [4]: 8.1 µM |
| NS(=O)(=O)c1ccc(Nc2nc(N3CCOCC3)nc(N3CCOCC3)n2)cc1 |  |  | Activity [1]: inactive; Activity [2]: inactive |
| COc1ccc(Nc2nc(NCCO)nc(Nc3ccccc3)n2)cc1 |  | 13.7 | Activity [1]: inactive |
| COc1ccc(Nc2nc(Nc3ccc(OC)cc3)nc(N3CCOCC3)n2)cc1 | 53.3 | 80.6 | IC50 [4]: 100 µM |
| COc1ccc(Nc2nc(Nc3ccc(S(N)(=O)=O)cc3)nc(N3CCOCC3)n2)cc1 | 69 | 83.2 |  |
| Fc1ccc(Nc2nc(N3CCOCC3)nc(N3CCOCC3)n2)cc1 |  | 80.2 | Activity [1]: inactive |
| CSc1ccc(Nc2nc(Nc3ccc(C)cc3)nc(N3CCOCC3)n2)cc1 | 71.1 | 54.1 | IC50 [3]: 120 µM |
| COc1ccc(Nc2nc(Nc3ccc(SC)cc3)nc(N3CCOCC3)n2)cc1OC | 79.2 | 81.4 |  |
| COc1ccc(Nc2nc(Nc3ccccc3)nc(N3CCOCC3)n2)cc1 | 81.4 | 100 | Vdss [5]: 2.11 L/kg; Cmax [6]: 1290 ng/mL; MRT [7]: 1.06 h; Activity [8]: 40.7%; half-life [9]: 1.09 h; Activity [10]: 27.3 g; Activity [11]: 0.89 g; half-life [12]: 1.16 h; bioavailability [13]: 30.9%; IC50 [3]: 0.76 µM; clearance [14]: 22.7 mL/min/kg; Activity [15]: 29.3 g; MRT [16]: 1.88 h; IC50 [4]: 30 µM; Activity [17]: 1.65 g |
| Fc1ccc(Nc2nc(Nc3ccc(OC(F)(F)F)cc3)nc(N3CCOCC3)n2)cc1 | 62 | 85.5 |  |
| c1ccc(Nc2nc(N3CCOCC3)nc(N3CCOCC3)n2)cc1 | 44.9 | 80.5 |  |
| OCCN1CCN(c2nc(Nc3ccccc3)nc(Nc3ccccc3)n2)CC1 | 22 | 76.1 |  |
| COc1ccc(Nc2nc(Nc3ccc(F)cc3)nc(N3CCOCC3)n2)cc1 |  | 82.3 | Activity [1]: inactive |
| c1ccc(Nc2nc(NCCN3CCOCC3)nc(Nc3ccccc3)n2)cc1 | 30.1 | 23.4 |  |
| Fc1ccc(Nc2nc(Nc3ccccc3)nc(N3CCOCC3)n2)cc1 | 60.1 | 90 |  |
| COc1ccccc1Nc1nc(Nc2ccccc2)nc(N2CCOCC2)n1 | 78.3 | 89.3 |  |
| NS(=O)(=O)c1ccc(Nc2nc(Nc3ccccc3)nc(N3CCOCC3)n2)cc1 | 96.2 | 80.4 | IC50 [3]: 2 µM |
